{
  "source": "ChEMBL document CHEMBL5724801",
  "about": "“EUbOPEN Chemogenomics Library - Multiplex” (2024)",
  "key": {"Fibroblast": {"tested_on": "Fibroblast", "experiment": "Multiplex assay against human fibroblast", "format": "toxicity, cell-based", "summary_of_the_method": "(§1)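 On a CQ1 microscope at 37°C and 5% CO2, live cells were imaged after compound addition. They had been stained at seeding with Hoechst33342, BioTracker Green Microtubule Cytoskeleton Dye, MitoTracker Red and Annexin V Alexa Fluor 680. CellPathfinder machine-learning gating assigned cells to Hoechst high-intensity objects or normal cells, normal cells to healthy, pyknosed or fragmented nuclei, and pyknosed cells to mitotic or apoptotic. Tubulin, mitochondrial-mass and membrane-permeability phenotypes are per cents of healthy-nucleus cells.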"}, "HEK-293T": {"tested_on": "HEK-293T", "experiment": "Multiplex assay against HEK293T", "format": "toxicity, cell-based", "details": "human", "summary_of_the_method": "as §1"}, "[1]": {"details": "12 h, 1 µM, compound concentration 1 uM"}, "[2]": {"details": "12 h, 10 µM, compound concentration 10 uM"}, "[3]": {"details": "24 h, 1 µM, compound concentration 1 uM"}, "[4]": {"details": "24 h, 10 µM, compound concentration 10 uM"}, "[5]": {"details": "48 h, 1 µM, compound concentration 1 uM"}, "[6]": {"details": "48 h, 10 µM, compound concentration 10 uM"}},
  "note": "“And” between values parts separate entries of the source, which are not always exact repeats. Equal values may be shown once.",
  "data": [
    {"compound": "O=C(Nc1ccccc1Cl)c1cnc2ccc(C3CCNCC3)cn12.O=C(O)C(=O)O", "values": [
      {"measurement": "Population Fragmented Nuclei (%)", "setting": "Fibroblast; [1]", "value": "12.96% and 7.79%"},
      {"measurement": "Population Healthy Nuclei (%)", "setting": "Fibroblast; [1]", "value": "60.19% and 75.41%"},
      {"measurement": "Population Hoechst High Intensity Objects (%)", "setting": "Fibroblast; [1]", "value": 0, "unit": "%"},
      {"measurement": "Population Membrane Permeable-Phenotype (%)", "setting": "Fibroblast; [1]", "value": "1.54% and 2.72%"},
      {"measurement": "Population Mitochondria Different-Phenotype (%)", "setting": "Fibroblast; [1]", "value": "7.69% and 10.87%"},
      {"measurement": "Population Mitotic Cells (%)", "setting": "Fibroblast; [1]", "value": "93.1% and 73.17%"},
      {"measurement": "Population Normal (%)", "setting": "Fibroblast; [1]", "value": 100, "unit": "%"},
      {"measurement": "Population Pyknosed Nuclei (%)", "setting": "Fibroblast; [1]", "value": "26.85% and 16.8%"},
      {"measurement": "Population Tubulin-Different-Phenotype (%)", "setting": "Fibroblast; [1]", "value": "17.69% and 23.91%"},
      {"measurement": "Total Cell Count", "setting": "Fibroblast; [1]", "value": "216 and 244"},
      {"measurement": "Population Apoptotic (%)", "setting": "Fibroblast; [2]", "value": "16.33% and 20.48%"},
      {"measurement": "Population Healthy Nuclei (%)", "setting": "Fibroblast; [2]", "value": "62.09% and 63.64%"},
      {"measurement": "Population Hoechst High Intensity Objects (%)", "setting": "Fibroblast; [2]", "value": "0% and 0.43%"},
      {"measurement": "Population Membrane Permeable-Phenotype (%)", "setting": "Fibroblast; [2]", "value": "4.42% and 7.48%"},
      {"measurement": "Population Mitochondria Different-Phenotype (%)", "setting": "Fibroblast; [2]", "value": "17.7% and 21.09%"},
      {"measurement": "Population Mitotic Cells (%)", "setting": "Fibroblast; [2]", "value": "83.67% and 79.52%"},
      {"measurement": "Population Normal (%)", "setting": "Fibroblast; [2]", "value": "100% and 99.57%"},
      {"measurement": "Population Pyknosed Nuclei (%)", "setting": "Fibroblast; [2]", "value": "26.92% and 35.93%"},
      {"measurement": "Population Tubulin-Different-Phenotype (%)", "setting": "Fibroblast; [2]", "value": "40.71% and 57.82%"},
      {"measurement": "Total Cell Count", "setting": "Fibroblast; [2]", "value": "182 and 232"},
      {"measurement": "Population Apoptotic (%)", "setting": "Fibroblast; [3]", "value": "14.29% and 25.71%"},
      {"measurement": "Population Fragmented Nuclei (%)", "setting": "Fibroblast; [3]", "value": "11.52% and 3.52%"},
      {"measurement": "Population Healthy Nuclei (%)", "setting": "Fibroblast; [3]", "value": "72.35% and 81.06%"},
      {"measurement": "Population Hoechst High Intensity Objects (%)", "setting": "Fibroblast; [3]", "value": 0, "unit": "%"},
      {"measurement": "Population Membrane Permeable-Phenotype (%)", "setting": "Fibroblast; [3]", "value": "4.46% and 3.8%"},
      {"measurement": "Population Mitochondria Different-Phenotype (%)", "setting": "Fibroblast; [3]", "value": "8.92% and 15.22%"},
      {"measurement": "Population Mitotic Cells (%)", "setting": "Fibroblast; [3]", "value": "85.71% and 74.29%"},
      {"measurement": "Population Normal (%)", "setting": "Fibroblast; [3]", "value": 100, "unit": "%"},
      {"measurement": "Population Pyknosed Nuclei (%)", "setting": "Fibroblast; [3]", "value": "16.13% and 15.42%"},
      {"measurement": "Population Tubulin-Different-Phenotype (%)", "setting": "Fibroblast; [3]", "value": "19.75% and 25.54%"},
      {"measurement": "Total Cell Count", "setting": "Fibroblast; [3]", "value": "217 and 227"},
      {"measurement": "Population Apoptotic (%)", "setting": "Fibroblast; [4]", "value": "35.29% and 37.66%"},
      {"measurement": "Population Healthy Nuclei (%)", "setting": "Fibroblast; [4]", "value": "67.43% and 62.44%"},
      {"measurement": "Population Hoechst High Intensity Objects (%)", "setting": "Fibroblast; [4]", "value": 0, "unit": "%"},
      {"measurement": "Population Membrane Permeable-Phenotype (%)", "setting": "Fibroblast; [4]", "value": "6.78% and 10.53%"},
      {"measurement": "Population Mitochondria Different-Phenotype (%)", "setting": "Fibroblast; [4]", "value": "28.81% and 18.05%"},
      {"measurement": "Population Mitotic Cells (%)", "setting": "Fibroblast; [4]", "value": "64.71% and 62.34%"},
      {"measurement": "Population Normal (%)", "setting": "Fibroblast; [4]", "value": 100, "unit": "%"},
      {"measurement": "Population Pyknosed Nuclei (%)", "setting": "Fibroblast; [4]", "value": "19.43% and 36.15%"},
      {"measurement": "Population Tubulin-Different-Phenotype (%)", "setting": "Fibroblast; [4]", "value": "49.15% and 60.9%"},
      {"measurement": "Total Cell Count", "setting": "Fibroblast; [4]", "value": "175 and 213"},
      {"measurement": "Population Fragmented Nuclei (%)", "setting": "Fibroblast; [5]", "value": "11.26% and 5.24%"},
      {"measurement": "Population Healthy Nuclei (%)", "setting": "Fibroblast; [5]", "value": "79.73% and 81.22%"},
      {"measurement": "Population Hoechst High Intensity Objects (%)", "setting": "Fibroblast; [5]", "value": 0, "unit": "%"},
      {"measurement": "Population Membrane Permeable-Phenotype (%)", "setting": "Fibroblast; [5]", "value": "2.26% and 5.91%"},
      {"measurement": "Population Mitochondria Different-Phenotype (%)", "setting": "Fibroblast; [5]", "value": "7.91% and 2.15%"},
      {"measurement": "Population Mitotic Cells (%)", "setting": "Fibroblast; [5]", "value": "90% and 64.52%"},
      {"measurement": "Population Normal (%)", "setting": "Fibroblast; [5]", "value": 100, "unit": "%"},
      {"measurement": "Population Pyknosed Nuclei (%)", "setting": "Fibroblast; [5]", "value": "9.01% and 13.54%"},
      {"measurement": "Population Tubulin-Different-Phenotype (%)", "setting": "Fibroblast; [5]", "value": "12.43% and 28.49%"},
      {"measurement": "Total Cell Count", "setting": "Fibroblast; [5]", "value": "222 and 229"},
      {"measurement": "Population Apoptotic (%)", "setting": "Fibroblast; [6]", "value": "33.33% and 60.38%"},
      {"measurement": "Population Fragmented Nuclei (%)", "setting": "Fibroblast; [6]", "value": "10.9% and 1.94%"},
      {"measurement": "Population Healthy Nuclei (%)", "setting": "Fibroblast; [6]", "value": "75.64% and 63.87%"},
      {"measurement": "Population Hoechst High Intensity Objects (%)", "setting": "Fibroblast; [6]", "value": "0% and 0.64%"},
      {"measurement": "Population Mitochondria Different-Phenotype (%)", "setting": "Fibroblast; [6]", "value": "13.56% and 16.16%"},
      {"measurement": "Population Mitotic Cells (%)", "setting": "Fibroblast; [6]", "value": "66.67% and 39.62%"},
      {"measurement": "Population Normal (%)", "setting": "Fibroblast; [6]", "value": "100% and 99.36%"},
      {"measurement": "Population Pyknosed Nuclei (%)", "setting": "Fibroblast; [6]", "value": "13.46% and 34.19%"},
      {"measurement": "Population Tubulin-Different-Phenotype (%)", "setting": "Fibroblast; [6]", "value": "50.85% and 74.75%"},
      {"measurement": "Total Cell Count", "setting": "Fibroblast; [6]", "value": 156},
      {"measurement": "Population Apoptotic (%)", "setting": "HEK-293T; [1]", "value": "13.38% and 9.73%"},
      {"measurement": "Population Fragmented Nuclei (%)", "setting": "HEK-293T; [1]", "value": "1.98% and 9.79%"},
      {"measurement": "Population Hoechst High Intensity Objects (%)", "setting": "HEK-293T; [1]", "value": "0.39% and 0%"},
      {"measurement": "Population Membrane Permeable-Phenotype (%)", "setting": "HEK-293T; [1]", "value": "1.89% and 0%"},
      {"measurement": "Population Mitotic Cells (%)", "setting": "HEK-293T; [1]", "value": "86.62% and 90.27%"},
      {"measurement": "Population Normal (%)", "setting": "HEK-293T; [1]", "value": "99.61% and 100%"},
      {"measurement": "Population Pyknosed Nuclei (%)", "setting": "HEK-293T; [1]", "value": "56.13% and 79.02%"},
      {"measurement": "Population Tubulin-Different-Phenotype (%)", "setting": "HEK-293T; [1]", "value": "20.75% and 18.75%"},
      {"measurement": "Total Cell Count", "setting": "HEK-293T; [1]", "value": "254 and 143"},
      {"measurement": "Population Apoptotic (%)", "setting": "HEK-293T; [2]", "value": "16.08% and 15.91%"},
      {"measurement": "Population Fragmented Nuclei (%)", "setting": "HEK-293T; [2]", "value": "4.31% and 3.38%"},
      {"measurement": "Population Hoechst High Intensity Objects (%)", "setting": "HEK-293T; [2]", "value": "0.48% and 0%"},
      {"measurement": "Population Membrane Permeable-Phenotype (%)", "setting": "HEK-293T; [2]", "value": "1.75% and 0%"},
      {"measurement": "Population Mitochondria Different-Phenotype (%)", "setting": "HEK-293T; [2]", "value": "66.67% and 72.73%"},
      {"measurement": "Population Mitotic Cells (%)", "setting": "HEK-293T; [2]", "value": "83.92% and 84.09%"},
      {"measurement": "Population Normal (%)", "setting": "HEK-293T; [2]", "value": "99.52% and 100%"},
      {"measurement": "Population Pyknosed Nuclei (%)", "setting": "HEK-293T; [2]", "value": "68.42% and 89.19%"},
      {"measurement": "Population Tubulin-Different-Phenotype (%)", "setting": "HEK-293T; [2]", "value": "52.63% and 54.55%"},
      {"measurement": "Total Cell Count", "setting": "HEK-293T; [2]", "value": "210 and 148"},
      {"measurement": "Population Apoptotic (%)", "setting": "HEK-293T; [3]", "value": "19.23% and 23.68%"},
      {"measurement": "Population Fragmented Nuclei (%)", "setting": "HEK-293T; [3]", "value": "1.95% and 4.9%"},
      {"measurement": "Population Hoechst High Intensity Objects (%)", "setting": "HEK-293T; [3]", "value": "0.97% and 0%"},
      {"measurement": "Population Membrane Permeable-Phenotype (%)", "setting": "HEK-293T; [3]", "value": "0.74% and 4.55%"},
      {"measurement": "Population Mitochondria Different-Phenotype (%)", "setting": "HEK-293T; [3]", "value": "37.5% and 22.73%"},
      {"measurement": "Population Mitotic Cells (%)", "setting": "HEK-293T; [3]", "value": "80.77% and 76.32%"},
      {"measurement": "Population Normal (%)", "setting": "HEK-293T; [3]", "value": "99.03% and 100%"},
      {"measurement": "Population Pyknosed Nuclei (%)", "setting": "HEK-293T; [3]", "value": "31.71% and 79.72%"},
      {"measurement": "Population Tubulin-Different-Phenotype (%)", "setting": "HEK-293T; [3]", "value": "31.25% and 22.73%"},
      {"measurement": "Total Cell Count", "setting": "HEK-293T; [3]", "value": "414 and 143"},
      {"measurement": "Population Apoptotic (%)", "setting": "HEK-293T; [4]", "value": "34.45% and 29.91%"},
      {"measurement": "Population Fragmented Nuclei (%)", "setting": "HEK-293T; [4]", "value": "4.76% and 4%"}
    ]}
  ]
}
